Source: paper PMC12353801 (Nature Medicine, 2025)

Key:
[1] = system: patients with IPF; test: Phase 2a trial: treatment-emergent adverse events; type: in vivo, human; conditions: for percentage of patients who have at least one treatment-emergent adverse event / AEs considered to be treatment related / AEs leading to treatment discontinuation / Any AE / Liver function: ALT increase / Liver function: AST increase / Liver function: Liver injury / SAEs considered to be treatment related / SAEs resulting in death / SAEs, grade ≥3: 12 weeks; for AEs considered to be treatment related / AEs leading to treatment discontinuation / Any AE / Liver function: ALT increase / Liver function: AST increase / Liver function: Liver injury / SAEs considered to be treatment related / SAEs resulting in death / SAEs, grade ≥3: n = 18
[2] = system: patients with IPF; test: Phase 2a trial: change in forced vital capacity; type: in vivo, human
How it was run: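 This was a double-blind, 1:1:1:1 randomized trial of oral 30 mg QD, 30 mg BID or 60 mg QD against placebo QD for 12 weeks on standard of care. Spirometry to 2019 ATS/ERS criteria, on central SpiroSphere devices or on unchanged local equipment, was done at baseline and week 12. Analysis used ANCOVA (treatment fixed, baseline covariate) with multiple imputation for missing week-12 data, two-sided, intent-to-treat.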

[3] = system: patients with IPF; test: Phase 2a trial: acute exacerbations of IPF and days hospitalized; type: in vivo, human; conditions: 60 mg QD
How it was run: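 Acute IPF exacerbations, and days in hospital after each, were recorded from week 0 through week 12 in IPF patients. Patients received oral dosing (30 mg QD, 30 mg BID or 60 mg QD) or placebo QD alongside standard of care. Adverse events were monitored throughout treatment and for 1 week after the last dose.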

[4] = Pharmacokinetics of rentosertib in blood plasma of patients with IPF; type: in vivo, human
[5] = system: serum proteins; test: Olink Explore 3072 proteomic profiling of patient serum; type: in vivo, human; conditions: for number of serum proteins significantly changing with treatment: Benjamini–Hochberg-adjusted P value <0.1
How it was run: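 Serum was sampled at baseline and weeks 2, 4, 8 and 12 and profiled on the Olink Explore 3072 panel as NPX. Dose effects were fitted per protein with a generalized linear mixed model: NPX ~ treatment + visit + treatment:visit + (1|patient). Baseline-to-week-12 change was tested by two-sided paired t-test. P values were BH-adjusted, with significance at adjusted P < 0.1.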

[6] = system: healthy individuals; conditions: phase 0 and 1 trials; cited from earlier work

## CC(C)n1cnc(-c2ccc(F)cc2)c1-c1ncc(C(=O)Nc2ccc(N3CCN(C)CC3)cc2)[nH]1 [rentosertib]
[1]; 30 mg BID, 1 patient
  TEAE: alanine aminotransferase (ALT) increase: 5.6%
[1]; 30 mg BID, 2/18
  treatment-related SAEs: 11.1%
[1]; 30 mg BID, 3 patients
  TEAE: diarrhea: 16.7%
[1]; 30 mg BID, 4/18
  treatment discontinued for AEs due to liver injury or dysfunction: 22.2%
[1]; 30 mg BID, 4 patients
  TEAE: hepatic function abnormal: 22.2%
[1]; 30 mg BID, 5 patients
  TEAE: hypokalemia: 27.8%
[1]; 30 mg BID, 11/18
  Treatment-related AEs: 61.1%
[1]; 30 mg BID, n = 15/18
  percentage of patients who have at least one treatment-emergent adverse event: 83.3%
[1]; 30 mg BID
  AEs considered to be treatment related: 11 (61.1) no. (%)
  AEs leading to treatment discontinuation: 5 (27.8) no. (%)
  Any AE: 15 (83.3) no. (%)
  Liver function: ALT increase: 0 (0) no. (%)
  Liver function: AST increase: 0 (0) no. (%)
  Liver function: Liver injury: 2 (11.1) no. (%)
  SAEs considered to be treatment related: 2 (11.1) no. (%)
  SAEs resulting in death: 1 (5.6) no. (%)
  SAEs, grade ≥3: 4 (22.2) no. (%)
[1]; 30 mg QD, 0/18
  treatment discontinued for AEs due to liver injury or dysfunction: 0%
[1]; 30 mg QD, 30 mg BID and 60 mg QD over 12 weeks
  safety and tolerability, overall: safe and well tolerated
[1]; 30 mg QD, 1/18
  treatment-related SAEs: 5.6%
[1]; 30 mg QD, 1 patient
  TEAE: alanine aminotransferase (ALT) increase: 5.6%
[1]; 30 mg QD, 2 patients
  TEAE: diarrhea: 11.1%
  TEAE: hepatic function abnormal: 11.1%
[1]; 30 mg QD, 3 patients
  TEAE: hypokalemia: 16.7%
[1]; 30 mg QD, 9/18
  Treatment-related AEs: 50.0%
[1]; 30 mg QD, n = 13/18
  percentage of patients who have at least one treatment-emergent adverse event: 72.2%
[1]; 30 mg QD
  AEs considered to be treatment related: 9 (50.0) no. (%)
  AEs leading to treatment discontinuation: 1 (5.6) no. (%)
  Any AE: 13 (72.2) no. (%)
  Liver function: ALT increase: 0 (0) no. (%)
  Liver function: AST increase: 0 (0) no. (%)
  Liver function: Liver injury: 0 (0) no. (%)
  SAEs considered to be treatment related: 1 (5.6) no. (%)
  SAEs resulting in death: 0 (0) no. (%)
  SAEs, grade ≥3: 2 (11.1) no. (%)
[1]; 60 mg QD
  TEAE: alanine aminotransferase (ALT) increase: 33.3%
  AEs considered to be treatment related: 14 (77.8) no. (%)
  AEs leading to treatment discontinuation: 4 (22.2) no. (%)
  Any AE: 15 (83.3) no. (%)
  Liver function: ALT increase: 1 (5.6) no. (%)
  Liver function: AST increase: 1 (5.6) no. (%)
  Liver function: Liver injury: 1 (5.6) no. (%)
  SAEs considered to be treatment related: 2 (11.1) no. (%)
  SAEs resulting in death: 0 (0) no. (%)
  SAEs, grade ≥3: 7 (38.9) no. (%)
[1]; 60 mg QD, 2/18
  treatment-related SAEs: 11.1%
[1]; 60 mg QD, 3/18
  treatment discontinued for AEs due to liver injury or dysfunction: 17%
[1]; 60 mg QD, 5 patients
  TEAE: diarrhea: 27.8%
[1]; 60 mg QD, n = 15/18
  percentage of patients who have at least one treatment-emergent adverse event: 83.3%
[1]; 60 mg QD, 14/18
  Treatment-related AEs: 77.8%
[2]; 30 mg BID
  Absolute change in FVC from baseline after 12 weeks, mean (95% CI): +19.7 ml
[2]; 30 mg QD
  Absolute change in FVC from baseline after 12 weeks, mean (95% CI): -27.0 mL
[2]; 60 mg QD
  Absolute change in FVC from baseline after 12 weeks, mean (95% CI): +98.4 ml
[2]; 60 mg QD, 12 weeks, not concurrently taking SOC antifibrotic therapy
  Change in FVC - No SOC: FVC change from baseline (95% CI): +187.8 mL
[3]
  Number of days hospitalized for acute IPF exacerbations, Mean (SD): 23.3 days
[3]; three patients
  patients who experienced acute exacerbation of IPF (AE-IPF): 16.7%
[4]; 30 mg BID, week 0 (first dose)
  AUC0–t, arithmetic mean: 315 h/ng/mL
[4]; 30 mg BID, week 12 (EOT)
  AUC0–t, arithmetic mean: 1,390 h ng^−1 ml^−1
[4]; 30 mg QD, 30 mg BID, 60 mg QD, single and multiple doses
  time of peak plasma concentration after administration: 1 h
[4]; 30 mg QD, week 0 (first dose)
  AUC0–t, arithmetic mean: 553 h/ng/mL
[4]; 30 mg QD, week 12 (EOT)
  AUC0–t, arithmetic mean: 788 h/ng/mL
[4]; 60 mg QD, week 0 (first dose)
  AUC0–t, arithmetic mean: 1,630 h ng^−1 ml^−1
[4]; 60 mg QD, week 12 (EOT)
  AUC0–t, arithmetic mean: 3,450 h ng^−1 ml^−1
[4]; by week 12
  drug accumulation: no obvious drug accumulation
[4]; multiple doses
  steady state achieved: 2 week
[5]; 30 mg BID
  number of significantly altered proteins from baseline to week 12: 39
[5]; 30 mg QD
  number of significantly altered proteins from baseline to week 12: 0
[5]; 60 mg QD
  number of significantly altered proteins from baseline to week 12: 115
[5]; week 2, linear regression
  number of serum proteins significantly changing with treatment: 20
[5]; week 4, linear regression
  number of serum proteins significantly changing with treatment: 82
[5]; week 12, linear regression
  number of serum proteins significantly changing with treatment: 192
[6]
  pharmacokinetic (PK) profile, overall: favorable pharmacokinetic (PK) profile
  safety and tolerability, overall: safe and well tolerated
